From ChEMBL document CHEMBL5036324 (J Med Chem, 2021)
Activity calls are given as the source filed them. The rule behind the calls is not given here.

Assays:
CT26 [1] = assay: Antitumor immunity against mouse CT26 cells implanted in BALB/c mouse assessed as increase in infiltration of CD8+ T cytotoxic lymphocytes at 25 ug, ip administered once a week with anti-PD-1 antibody for 23 days by flow cytometry analysis; type: functional, organism-based; settings: dose 25.0 µg, time 23.0 day
In short: (§1)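 CT26-bearing BALB/c mice (n = 5) were treated ip once weekly with agonist, alone or with anti-PD-1 (200 μg, twice weekly). Tumours were harvested 23 days after implantation, enzymatically and mechanically dissociated into single cells, and stained for surface markers plus intracellular FoxP3 after fixation/permeabilisation. Cells were gated within CD45⁺ for CD11c⁺ DCs, CD11b⁺F4/80⁺MHCII⁺ (M1), CD206⁺ (M2), CD3/CD4/CD8, and CD4⁺CD25⁺FoxP3⁺ Treg, then analysed by flow cytometry.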

[2] = Acute toxicity in BALB/c mouse assessed as decrease in locomotor activity at 15 to 80 mg/kg, ip administered as single dose; type: organism-based; settings: in vivo, dose 15-80 mg/kg
[3] = Acute toxicity in BALB/c mouse assessed as white discharge from eyes at 15 to 80 mg/kg, ip administered as single dose; type: organism-based; settings: in vivo, dose 15-80 mg/kg
CT26 [4] = assay: Antitumor immunity against mouse CT26 cells implanted in BALB/c mouse assessed as increase in infiltration of CD4+ TH1 cells at 25 ug, ip administered once a week with anti-PD-1 antibody for 23 days by flow cytometry analysis; type: functional, organism-based; settings: dose 25.0 µg, time 23.0 day; in short: as §1
[5] = Toxicity in BALB/c mouse implanted with mouse CT26 cells assessed as decrease in body weight at 25 ug, ip administered once a week for 23 days; type: organism-based; settings: in vivo, 552 h, dose 25 µg, time 23 day
In short: (§2)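 CT26 subcutaneous tumor-bearing BALB/c mice (n = 5) were treated from 100 mm³ tumor volume. TLR7/8 agonist was given ip once weekly, alone or with anti-PD-1 antibody (200 μg ip, twice weekly). Body weight was tracked over the treatment period and reported as mean ± SEM.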

[6] = Acute toxicity in BALB/c mouse assessed as body weight regain at 60 mg/kg, ip administered as single dose measured after 3 days; type: organism-based; settings: in vivo, 72 h, time 3 day
CT26 [7] = assay: Antitumor activity against mouse CT26 cells implanted in BALB/c mouse assessed as tumor growth delay at 25 ug, ip administered once per week and measured every 3 days for 23 days; type: functional, organism-based; settings: dose 25.0 µg, time 23.0 day
In short: (§3)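 Subcutaneous CT26 tumours were grown in BALB/c mice, with cells cultured in DMEM/10% FBS. At a mean tumour size of 100 mm³, mice were randomised (n = 5/group). Agonist was given ip once weekly; anti-PD-1 or IgG isotype was given ip at 200 μg twice weekly. Tumour volume (V = 1/2ab²) was measured every 3 days. Mice were euthanised at 2000 mm³.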

[8] = Acute toxicity in BALB/c mouse assessed as mild diarrhea at 15 to 80 mg/kg, ip administered as single dose; type: organism-based; settings: in vivo, dose 15-80 mg/kg
[9] = Acute toxicity in BALB/c mouse assessed as mortality at 120 mg/kg, ip administered as single dose; type: organism-based; settings: in vivo
[10] = molecular target: T1, TLR7 and TLR8 (Homo sapiens) (UniProt Q9NYK1+Q9NR97); assay: Agonist activity at human TLR7/8 expressed in human PBMC cells assessed as induction of IL-6 production by measuring concentration required to induce maximal response incubated for 12 hrs by multiplexed immunoassay; type: cell-based; settings: filed as agonist
In short: (§4)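 Healthy-volunteer PBMCs from a single donor were isolated by Ficoll−Hypaque gradient and plated at 2.0 × 10⁶ cells/mL. They were stimulated for 12 h with escalating compound concentrations. Supernatants were assayed in duplicate on a 41-analyte magnetic bead cytokine/chemokine panel read by Luminex. EC_max is the concentration giving maximal cytokine induction.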

[11] = molecular target: T1, TLR7 and TLR8 (Homo sapiens); assay: Agonist activity at human TLR7/8 expressed in human PBMC cells assessed as induction of IP-10 production by measuring concentration required to induce maximal response incubated for 12 hrs by multiplexed immunoassay; type: cell-based; settings: filed as agonist; in short: as §4
[12] = Subacute toxicity in BALB/c mouse assessed as body weight loss at 1.12 g, ip administered as single dose; type: organism-based; settings: in vivo
In short: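 Subacute study in BALB/c mice, with treated and control groups. Body weight was recorded every day. Spleens were weighed and photographed, and tissues were examined by H&E staining.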

CT26 [13] = assay: Antitumor activity against mouse CT26 cells implanted in BALB/c mouse assessed as reduction in tumor volume at 25 ug, ip administered once a week in presence of anti-PD-1 antibodies and measured every 3 days for 23 days; type: functional, organism-based; settings: dose 25.0 µg, time 23.0 day; in short: as §3
[14] = molecular target: T1, TLR7 and TLR8 (Homo sapiens); assay: Agonist activity at human TLR7/8 expressed in human PBMC cells assessed as induction of IL-8 production by measuring concentration required to induce maximal response incubated for 12 hrs by multiplexed immunoassay; type: cell-based; settings: filed as agonist; in short: as §4
[15] = molecular target: T1, TLR7 and TLR8 (Homo sapiens); assay: Agonist activity at human TLR7/8 expressed in human PBMC cells assessed as induction of TNFalpha production by measuring concentration required to induce maximal response incubated for 12 hrs by multiplexed immunoassay; type: cell-based; settings: filed as agonist; in short: as §4
[16] = molecular target: T1, TLR7 and TLR8 (Homo sapiens); assay: Agonist activity at human TLR7/8 expressed in human PBMC cells assessed as induction of IL-1beta production by measuring concentration required to induce maximal response incubated for 12 hrs by multiplexed immunoassay; type: cell-based; settings: filed as agonist; in short: as §4
[17] = molecular target: T1, TLR7 and TLR8 (Homo sapiens); assay: Agonist activity at human TLR7/8 expressed in human PBMC cells assessed as induction of INF-gamma production by measuring concentration required to induce maximal response incubated for 12 hrs by multiplexed immunoassay; type: cell-based; settings: filed as agonist; in short: as §4
[18] = molecular target: T1, TLR7 and TLR8 (Homo sapiens); assay: Agonist activity at human TLR7/8 expressed in human PBMC cells assessed as induction of MIP-1alpha production by measuring concentration required to induce maximal response incubated for 12 hrs by multiplexed immunoassay; type: cell-based; settings: filed as agonist; in short: as §4
CT26 [19] = assay: Antitumor immunity against mouse CT26 cells implanted in BALB/c mouse assessed as increase in Teff/Treg ratio at 25 ug, ip administered once a week for 23 days by flow cytometry analysis; type: functional, organism-based; settings: dose 25.0 µg, time 23.0 day; in short: as §1
[20] = Toxicity in BALB/c mouse implanted with mouse CT26 cells assessed as decrease in body weight at 25 ug, ip administered once a week in presence of anti-PD-1 antibodies for 23 days; type: organism-based; settings: in vivo, 552 h, dose 25 µg, time 23 day; in short: as §2
CT26 [21] = assay: Antitumor immunity against mouse CT26 cells implanted in BALB/c mouse assessed as increase in infiltration of CD4+ TH1 cells at 25 ug, ip administered once a week for 23 days by flow cytometry analysis; type: functional, organism-based; settings: dose 25.0 µg, time 23.0 day; in short: as §1
[22] = molecular target: T1, TLR7 and TLR8 (Homo sapiens); assay: Agonist activity at human TLR7/8 expressed in human PBMC cells assessed as induction of G-CSF production by measuring concentration required to induce maximal response incubated for 12 hrs by multiplexed immunoassay; type: cell-based; settings: filed as agonist; in short: as §4
[23] = molecular target: T1, TLR7 and TLR8 (Homo sapiens); assay: Agonist activity at human TLR7/8 expressed in human PBMC cells assessed as induction of IL-10 production by measuring concentration required to induce maximal response incubated for 12 hrs by multiplexed immunoassay; type: cell-based; settings: filed as agonist; in short: as §4
[24] = molecular target: T1, TLR7 and TLR8 (Homo sapiens); assay: Agonist activity at human TLR7/8 expressed in human PBMC cells assessed as induction of MCP-1 production by measuring concentration required to induce maximal response incubated for 12 hrs by multiplexed immunoassay; type: cell-based; settings: filed as agonist; in short: as §4
[25] = Acute toxicity in BALB/c mouse assessed as decrease in locomotor activity at 15 to 80 mg/kg, ip administered as single dose measured after 24 hrs; type: organism-based; settings: in vivo, dose 15-80 mg/kg
[26] = molecular target: T1, TLR7 and TLR8 (Homo sapiens); assay: Agonist activity at human TLR7/8 expressed in human PBMC cells assessed as induction of VEGF secretion incubated for 12 hrs by multiplexed immunoassay; type: cell-based; settings: filed as agonist; in short: as §4
CT26 [27] = assay: Antitumor immunity against mouse CT26 cells implanted in BALB/c mouse assessed as increase in Teff/Treg ratio at 25 ug, ip administered once a week with anti-PD-1 antibody for 23 days by flow cytometry analysis; type: functional, organism-based; settings: dose 25.0 µg, time 23.0 day; in short: as §1
[28] = Acute toxicity in BALB/c mouse assessed as body weight loss at 60 mg/kg, ip administered as single dose relative to control; type: organism-based; settings: in vivo
[29] = Acute toxicity in BALB/c mouse assessed as white discharge from eyes at 15 to 80 mg/kg, ip administered as single dose measured after 24 hrs; type: organism-based; settings: in vivo, dose 15-80 mg/kg
CT26 [30] = assay: Antitumor immunity against mouse CT26 cells implanted in BALB/c mouse assessed as increase in infiltration of CD8+ T cytotoxic lymphocytes at 25 ug, ip administered once a week for 23 days by flow cytometry analysis; type: functional, organism-based; settings: dose 25.0 µg, time 23.0 day; in short: as §1
[31] = Acute toxicity in BALB/c mouse assessed as mild diarrhea at 15 to 80 mg/kg, ip administered as single dose measured after 24 hrs; type: organism-based; settings: in vivo, dose 15-80 mg/kg
[32] = Acute toxicity in BALB/c mouse assessed as maximum tolerated dose; settings: in vivo
[33] = Subacute toxicity in BALB/c mouse assessed as splenomegaly at 15 mg/kg, ip administered as single dose; type: organism-based; settings: in vivo
In short: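 Subacute toxicity study in BALB/c mice given ip TLR7/8 agonist. Spleens from treated and control groups were weighed and photographed. Body weight was recorded every day.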

[34] = molecular target: T1, TLR7 and TLR8 (Homo sapiens); assay: Agonist activity at human TLR7/8 expressed in human PBMC cells assessed as induction of IL-12p40 production by measuring concentration required to induce maximal response incubated for 12 hrs by multiplexed immunoassay; type: cell-based; settings: filed as agonist; in short: as §4

CCOCc1nc2c(N)nc3ccccc3c2n1CC(C)(C)O [RESIQUIMOD]
Activity (CT26 [1]): Active
Activity [2]: Toxic
Activity [3]: Toxic
Activity (CT26 [4]): Active
Activity [5]: Non-Toxic
Activity [6]: Non-Toxic
Activity (CT26 [7]): Active
Activity [8]: Toxic
Activity [9]: Toxic
ECmax [10]: 2 µg/mL
ECmax [11]: 2 µg/mL
Activity [12]: Toxic
Activity (CT26 [13]): Active
ECmax [14]: 2 µg/mL
ECmax [15]: 2 µg/mL
ECmax [16]: 2 µg/mL
ECmax [17]: 2 µg/mL
ECmax [18]: 2 µg/mL
Activity (CT26 [19]): Active
Activity [20]: Non-Toxic
Activity (CT26 [21]): Active
ECmax [22]: 2 µg/mL
ECmax [23]: 2 µg/mL
ECmax [24]: 2 µg/mL
Activity [25]: Non-Toxic
Activity [26]: Active
Activity (CT26 [27]): Active
Activity [28]: 8.7%
Activity [29]: Non-Toxic
Activity (CT26 [30]): Active
Activity [31]: Non-Toxic
MTD [32]: 80 mg/kg
Activity [33]: Toxic
ECmax [34]: 2 µg/mL
